Series [1] in a line: Solubility of compound in pH 7.4 sodium phosphate buffer. Format: physicochemical. The essentials: (§1)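 Solubility measured in 0.1 M sodium phosphate buffer, pH 7.4, containing 1% DMSO.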
In series [2] the target is T1, Bifunctional epoxide hydrolase 2 (Homo sapiens, UniProt P34913).
T1 sequence (P34913 whole entry): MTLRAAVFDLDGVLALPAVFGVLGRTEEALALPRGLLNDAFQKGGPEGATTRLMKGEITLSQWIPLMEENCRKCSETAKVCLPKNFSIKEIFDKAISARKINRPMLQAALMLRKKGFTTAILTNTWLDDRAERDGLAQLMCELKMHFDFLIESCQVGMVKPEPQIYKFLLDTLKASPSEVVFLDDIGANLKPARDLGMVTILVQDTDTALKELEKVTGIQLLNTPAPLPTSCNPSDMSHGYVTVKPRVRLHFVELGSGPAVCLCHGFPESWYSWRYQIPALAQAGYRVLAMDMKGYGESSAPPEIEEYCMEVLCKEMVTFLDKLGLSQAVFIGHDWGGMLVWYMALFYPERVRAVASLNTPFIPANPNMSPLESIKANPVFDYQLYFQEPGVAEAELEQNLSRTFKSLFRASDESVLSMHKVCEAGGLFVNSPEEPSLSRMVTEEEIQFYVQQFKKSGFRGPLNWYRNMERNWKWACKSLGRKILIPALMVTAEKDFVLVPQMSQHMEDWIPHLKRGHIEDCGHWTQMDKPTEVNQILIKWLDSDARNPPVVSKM
As to the kind of experiment: Inhibition of human soluble epoxide hydrolase by kinetic fluorescent assay. The essentials: (§2)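 Kinetic fluorescent read-out of sEH activity; each reported value is the mean of three separate experiments.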

Series [3] in a line: Aqueous solubility of compound. It counts as physicochemical. The gist of the method:
as §1

For series [4], the target named is T1, Bifunctional epoxide hydrolase 2. Kind of series: Inhibition of human soluble epoxide hydrolase using cyano(2methoxy naphthalen-6-yl)methyl trans-(3-phenyloxyran-2-yl)methylcarbonate as substrate preincubated for 5 mins followed by substrate addition and measured after 10 mins by fluorescence based assay. The gist of the method: as §2

In brackets after ≈: the same amount, converted by molar mass.

For orientation: solubility means the concentration that dissolves in the medium under given conditions. Lower therefore signals a poorly soluble substance. As usually defined, the IC50 is the concentration needed to halve the response being measured. `O=C1C(=O)N(CC23CC4CC(CC(C4)C2)C3)C(=O)N1CCN(CCN1C(=O)C(=O)N(CC23CC4CC(CC(C4)C2)C3)C1=O)CCN1C(=O)C(=O)N(CC23CC4CC(CC(C4)C2)C3)C1=O` yielded a solubility in series [1] of 650 µM (≈ 573 µg/mL). Also, the IC50 in series [2] stood at 80.3 nM. Compound `O=C1C(=O)N(c2ccccc2F)C(=O)N1c1ccc(C23CC4CC(CC(C4)C2)C3)cc1` registered a solubility in series [1] of 250 µM (≈ 105 µg/mL). For the same compound, half-maximal inhibition in series [2] (IC50) required 160 nM. With `CCC(CC12CC3CC(CC(C3)C1)C2)N1C(=O)C(=O)N(CCCCN2C(=O)C(=O)N(C(CC)CC34CC5CC(CC(C5)C3)C4)C2=O)C1=O` (stereo not given), the concentration in solution in series [1] (solubility) came to 90 µM (≈ 59.7 µg/mL). The compound further registered a half-maximal inhibitory concentration (IC50) in series [2] of 8.4 nM. `O=C(Nc1ccc(C23CC4CC(CC(C4)C2)C3)cc1)Nc1ccccc1F` yielded a solubility in series [1] of 85 µM (≈ 31 µg/mL). `O=C1C(=O)N(CCC23CC4CC(CC(C4)C2)C3)C(=O)N1CCCCCCN1C(=O)C(=O)N(CCC23CC4CC(CC(C4)C2)C3)C1=O` yielded a solubility in series [1] of 1300 µM (≈ 825 µg/mL). The compound also yielded an IC50 in series [2] of 92 nM. In the case of `O=C1C2CC3CC1CC(N1C(=O)C(=O)N(C45CC6CC(C4)C(=O)C(C6)C5)C1=O)(C3)C2`, the concentration in solution in series [1] (solubility) came to 150 µM (≈ 61.6 µg/mL). In addition, the half-maximal inhibitory concentration (IC50) in series [2] stood at 8420 nM. For `O=C(O)c1ccc(O[C@H]2CC[C@H](N3C(=O)C(=O)N(C45CC6CC(CC(Cl)(C6)C4)C5)C3=O)CC2)cc1`, the concentration in solution in series [1] (solubility) came to 250 µM (≈ 125 µg/mL). For the same compound, the IC50 in series [2] amounted to 0.4 nM. For the compound `CC(N1C(=O)C(=O)N(c2ccccc2F)C1=O)C12CC3CC(CC(C3)C1)C2` (stereo not given), in series [1], the solubility stood at 900 µM (≈ 333 µg/mL). For the same compound, in series [2], the midpoint of inhibition, the IC50, lay at 466 nM. As for `O=C(O)c1ccc(O[C@H]2CC[C@H](N3C(=O)C(=O)N(c4ccc(OC(F)(F)F)cc4)C3=O)CC2)cc1`, in series [1], the solubility is 210 µM (≈ 103 µg/mL). Further, half-maximal inhibition in series [2] (IC50) required 7.7 nM. On the same counts, the results for `O=C1C(=O)N(CCC23CC4CC(CC(C4)C2)C3)C(=O)N1CCCCN1C(=O)C(=O)N(CCC23CC4CC(CC(C4)C2)C3)C1=O` are 900 µM (≈ 546 µg/mL) and 294 nM. With `O=C1C(=O)N(c2ccccc2F)C(=O)N1CC12CC3CC(CC(C3)C1)C2`, in series [1], the solubility turned out to be 350 µM (≈ 125 µg/mL). The compound further came in with an IC50 in series [2] of 311 nM. `O=C(NCC12CC3CC(CC(C3)C1)C2)Nc1ccccc1F` had a solubility in series [1] of 65 µM (≈ 19.7 µg/mL). In series [2], this compound displayed an IC50 of 0.7 nM.

Consider `O=C(Nc1ccc(OC(F)(F)F)cc1)N[C@H]1CC[C@H](Oc2ccc(C(=O)O)cc2)CC1`, for which the solubility in series [3] was determined as 5 µM (≈ 2.19 µg/mL).

The compound `O=C(NCCCCCCNC(=O)NCCC12CC3CC(CC(C3)C1)C2)NCCC12CC3CC(CC(C3)C1)C2` registered an IC50 in series [4] of 0.8 nM. Further, the solubility in series [1] is 80 µM (≈ 42.1 µg/mL).

`O=C(NCCCCNC(=O)NCCC12CC3CC(CC(C3)C1)C2)NCCC12CC3CC(CC(C3)C1)C2` had an IC50 in series [4] of 3.4 nM. In series [1], this compound showed a solubility of 100 µM (≈ 49.9 µg/mL). As for `O=C(NC1CCCCCC1)N[C@H]1CC[C@H](Oc2ccc(C(=O)O)cc2)CC1`, in series [1], the solubility was 100 µM (≈ 37.4 µg/mL). It took 4.5 nM to reach half-maximal inhibition in series [2] (IC50). In turn, `O=C1C(=O)N(C2C3CC4CC(C3)CC2C4)C(=O)N1c1ccccc1F` (stereo not given) displayed a solubility in series [1] of 250 µM (≈ 85.6 µg/mL). The same compound showed an IC50 in series [2] of 6130 nM. Consider `O=C1C(=O)N(C23CC4CC(CC(C4)C2)C3)C(=O)N1CCCCCCN1C(=O)C(=O)N(C23CC4CC(CC(C4)C2)C3)C1=O`, for which the concentration in solution in series [1] (solubility) came to 120 µM (≈ 69.4 µg/mL). This compound came in with an IC50 in series [2] of 1.6 nM.

With `O=C(NCCN(CCNC(=O)NCC12CC3CC(CC(C3)C1)C2)CCNC(=O)NCC12CC3CC(CC(C3)C1)C2)NCC12CC3CC(CC(C3)C1)C2`, the solubility in series [1] came out at 70 µM (≈ 50.4 µg/mL). The compound further returned a 50% inhibitory concentration (IC50) in series [2] of 6.7 nM.

In turn, `CC12CC3CC(C)(C1)CC(NC(=O)NC1C4CC5CC(C4)CC1C5)(C3)C2` (stereo not given) displayed a half-maximal inhibitory concentration (IC50) in series [4] of 9.6 nM. The compound further returned a solubility in series [1] of 20 µM (≈ 7.13 µg/mL). Take `CCC(CC12CC3CC(CC(C3)C1)C2)N1C(=O)C(=O)N(C23CC4CC(C)(C2)C[C@@](C)(C4)C3)C1=O` (stereo not given in full): the solubility in series [1] is 100 µM (≈ 46.7 µg/mL). In series [2], this compound yielded an IC50 of 216 nM. Regarding `O=C(NCCCCCCCCNC(=O)NCCC12CC3CC(CC(C3)C1)C2)NCCC12CC3CC(CC(C3)C1)C2`, inhibition in series [4] was half-maximal at 1.5 nM (IC50). Besides, the solubility in series [1] was determined as 75 µM (≈ 41.6 µg/mL).

In series [1], `CCC(CC12CC3CC(CC(C3)C1)C2)N1C(=O)C(=O)N(CCCCCCCCN2C(=O)C(=O)N(C(CC)CC34CC5CC(CC(C5)C3)C4)C2=O)C1=O` (stereo not given) came in with a solubility of 100 µM (≈ 71.9 µg/mL). In series [2], the midpoint of inhibition, the IC50, lay at 650 nM.

The compound `O=C(O)c1ccc(O[C@H]2CC[C@H](N3C(=O)C(=O)N(C4CCCCCC4)C3=O)CC2)cc1` returned a solubility in series [1] of 280 µM (≈ 120 µg/mL). In series [2], the midpoint of inhibition, the IC50, lay at 86.8 nM. `CC12CC3CC(C)(C1)CC(N1C(=O)C(=O)N(C4C5CC6CC(C5)CC4C6)C1=O)(C3)C2` (stereo not given) registered a solubility in series [1] of 100 µM (≈ 41.1 µg/mL). The compound further gave an IC50 in series [2] of 22.8 nM.

`O=C(NC12CC3CC(C1)C(=O)C(C3)C2)NC12CC3CC(C1)C(=O)C(C3)C2` displayed a solubility in series [1] of 1750 µM (≈ 624 µg/mL). In series [2], this compound registered an IC50 of 12 nM.

Take `O=C1C(=O)N(CCC23CC4CC(CC(C4)C2)C3)C(=O)N1CCCCCCCCN1C(=O)C(=O)N(CCC23CC4CC(CC(C4)C2)C3)C1=O`: the solubility in series [1] stood at 600 µM (≈ 398 µg/mL). The compound further displayed an IC50 in series [2] of 438 nM. On to `CC12CC3CC(C)(C1)CC(NC(=O)Nc1ccccc1F)(C3)C2`, for which the solubility in series [1] is 65 µM (≈ 20.6 µg/mL). The compound further returned an IC50 in series [2] of 3.6 nM. In series [1], `O=C(Nc1ccccc1F)NC1C2CC3CC(C2)CC1C3` (stereo not given) came in with a solubility of 85 µM (≈ 24.5 µg/mL). The compound further returned an IC50 in series [2] of 1 nM.

In the case of `O=C1C(=O)N(C23CC4CC(CC(C4)C2)C3)C(=O)N1CCCCCCCCN1C(=O)C(=O)N(C23CC4CC(CC(C4)C2)C3)C1=O`, the concentration in solution in series [1] (solubility) was 110 µM (≈ 66.7 µg/mL). The same compound returned an IC50 in series [2] of 3.8 nM. Take `CCC(CC12CC3CC(CC(C3)C1)C2)NC(=O)NC12CC3CC(C)(C1)C[C@@](C)(C3)C2` (stereo not given in full): the IC50 in series [4] amounted to 13.8 nM. The solubility in series [1] was 40 µM (≈ 16.5 µg/mL). As to `CC12CC3CC(C)(C1)CC(N1C(=O)C(=O)N(c4ccccc4F)C1=O)(C3)C2`, the concentration in solution in series [1] (solubility) was 200 µM (≈ 74.1 µg/mL). Besides, the IC50 in series [2] worked out at 371 nM. With `CC(NC(=O)Nc1ccccc1F)C12CC3CC(CC(C3)C1)C2` (stereo not given), in series [1], the solubility is 55 µM (≈ 17.4 µg/mL). In other words, the double-digit micromolar range. With `O=C(NC12CC3CC(CC(Cl)(C3)C1)C2)N[C@H]1CC[C@H](Oc2ccc(C(=O)O)cc2)CC1`, the IC50 in series [4] worked out at 0.4 nM. Moreover, the solubility in series [1] came to 500 µM (≈ 223 µg/mL).

The record behind these values is ChEMBL document CHEMBL4610022, “Imidazolidine-2,4,5- and pirimidine-2,4,6-triones - New primary pharmacophore for soluble epoxide hydrolase inhibitors with enhanced water solubility” (Bioorg Med Chem Lett, 2020).
